As a reminder, the IC50 is the point on the concentration scale where inhibition reaches its midpoint. Higher therefore signals lower potency. Broadly, the ΔTm is the shift of the melting midpoint relative to a reference. The term Kd denotes the equilibrium constant for the complex coming apart. High values mean lower affinity, low ones higher affinity.

Data set [1] deals with T1, NAD-dependent protein deacetylase sirtuin-3, mitochondrial (Homo sapiens, UniProt Q9NTG7).
T1 sequence (Q9NTG7 whole entry): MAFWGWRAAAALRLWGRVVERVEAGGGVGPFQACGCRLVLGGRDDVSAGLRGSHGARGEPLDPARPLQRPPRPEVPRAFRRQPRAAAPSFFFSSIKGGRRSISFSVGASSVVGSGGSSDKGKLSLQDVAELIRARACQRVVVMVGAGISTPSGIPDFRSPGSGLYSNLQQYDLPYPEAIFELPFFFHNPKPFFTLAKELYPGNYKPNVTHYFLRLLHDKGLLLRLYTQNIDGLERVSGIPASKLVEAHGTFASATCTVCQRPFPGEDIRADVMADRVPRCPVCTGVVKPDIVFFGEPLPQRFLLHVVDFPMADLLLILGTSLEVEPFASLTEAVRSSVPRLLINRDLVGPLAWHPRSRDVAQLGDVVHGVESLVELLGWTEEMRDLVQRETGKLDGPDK
Kind of data set: Inhibition of SIRT3 (unknown origin). An outline of the steps:
(§1)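 Each deacetylase was run in a Fluor de Lys (FDL) fluorogenic deacetylation assay as a selectivity screen, with compound tested at concentrations up to 200 μM. IC50 was estimated from the dose-response.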

For another data set, the target named is T2, Histone deacetylase 8 (Homo sapiens, UniProt Q9BY41).
T2 sequence (Q9BY41 whole entry): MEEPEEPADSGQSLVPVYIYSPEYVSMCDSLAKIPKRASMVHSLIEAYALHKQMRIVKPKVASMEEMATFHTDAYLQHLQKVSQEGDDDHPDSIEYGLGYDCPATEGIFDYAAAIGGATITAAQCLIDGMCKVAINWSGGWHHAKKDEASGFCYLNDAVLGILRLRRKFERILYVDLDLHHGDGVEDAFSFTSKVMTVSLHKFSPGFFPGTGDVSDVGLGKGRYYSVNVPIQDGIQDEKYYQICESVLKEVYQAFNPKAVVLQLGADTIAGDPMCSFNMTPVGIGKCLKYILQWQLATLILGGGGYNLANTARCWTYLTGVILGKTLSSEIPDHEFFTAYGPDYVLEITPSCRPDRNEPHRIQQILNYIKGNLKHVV
As to the kind of experiment: Inhibition of HDAC8 (unknown origin). An outline of the steps: as §1

The target in data set [2] is T3, NAD-dependent protein deacetylase sirtuin-2 (Homo sapiens, UniProt Q8IXJ6).
T3 sequence (Q8IXJ6 whole entry): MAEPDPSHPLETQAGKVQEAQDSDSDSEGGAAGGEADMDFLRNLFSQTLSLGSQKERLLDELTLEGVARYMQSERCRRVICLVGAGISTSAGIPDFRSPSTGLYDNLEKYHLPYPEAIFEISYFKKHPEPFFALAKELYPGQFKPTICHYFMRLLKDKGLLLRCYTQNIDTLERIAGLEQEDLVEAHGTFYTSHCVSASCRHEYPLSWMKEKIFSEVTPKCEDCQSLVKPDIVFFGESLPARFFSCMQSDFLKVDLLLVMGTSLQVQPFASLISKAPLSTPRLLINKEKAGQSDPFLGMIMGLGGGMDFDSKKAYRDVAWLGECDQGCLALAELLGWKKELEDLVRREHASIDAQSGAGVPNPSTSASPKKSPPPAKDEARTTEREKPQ
Kind of data set: Inhibition of SIRT2 (unknown origin). An outline of the steps: as §1

Data set [3] deals with T4, NAD-dependent protein deacylase sirtuin-6 (Homo sapiens, UniProt Q8N6T7). As to the kind of experiment: Binding affinity to SIRT6 (unknown origin) assessed as change in melting temperature at 40 uM by differential scanning fluorimetry. (In DSF a fluorescence change marks the thermal transition of the protein.)
Data set [4] has as its target T5, NAD-dependent protein deacetylase sirtuin-1 (Homo sapiens, UniProt Q96EB6).
T5 sequence (Q96EB6 whole entry): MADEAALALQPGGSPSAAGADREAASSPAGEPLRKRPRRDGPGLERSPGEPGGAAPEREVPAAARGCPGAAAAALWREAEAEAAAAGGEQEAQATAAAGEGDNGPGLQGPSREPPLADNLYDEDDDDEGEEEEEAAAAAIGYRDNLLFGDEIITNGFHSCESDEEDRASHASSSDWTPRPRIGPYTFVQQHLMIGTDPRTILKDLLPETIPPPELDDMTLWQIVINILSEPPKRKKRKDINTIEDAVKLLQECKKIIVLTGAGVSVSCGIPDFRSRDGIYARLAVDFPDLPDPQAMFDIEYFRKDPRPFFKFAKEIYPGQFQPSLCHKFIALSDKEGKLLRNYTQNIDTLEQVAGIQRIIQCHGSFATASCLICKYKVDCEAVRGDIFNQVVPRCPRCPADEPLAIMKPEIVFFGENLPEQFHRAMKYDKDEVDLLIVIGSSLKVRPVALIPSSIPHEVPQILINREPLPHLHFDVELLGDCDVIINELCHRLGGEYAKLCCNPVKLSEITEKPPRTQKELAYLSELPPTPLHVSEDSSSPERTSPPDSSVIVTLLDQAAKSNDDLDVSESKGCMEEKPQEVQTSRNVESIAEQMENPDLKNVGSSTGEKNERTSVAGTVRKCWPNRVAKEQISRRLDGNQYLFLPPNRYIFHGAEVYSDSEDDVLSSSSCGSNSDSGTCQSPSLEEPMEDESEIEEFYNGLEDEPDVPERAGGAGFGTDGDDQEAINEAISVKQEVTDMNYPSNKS
As to the kind of experiment: Inhibition of SIRT1 (unknown origin). An outline of the steps: as §1

A further data set has as its target Histone deacetylase 9 (Homo sapiens, UniProt Q9UKV0). Kind of data set: Inhibition of HDAC9 (unknown origin). An outline of the steps:
as §1

Data set [5] has as its target T4, NAD-dependent protein deacylase sirtuin-6. Kind of data set: Binding affinity to SIRT6 (unknown origin) by surface plasmon resonance assay. On the technique in general: In SPR one partner is held on a chip, and binding of the other changes the refractive index at the surface.
Data set [6] can be described thus: Toxicity in mouse assessed as effect on body weight. The note with it: in vivo. An outline of the steps:
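Normal (non-diabetic) mice were dosed, and blood glucose and body weight were tracked over the study.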

The next data set deals with Histone deacetylase 5 (Homo sapiens, UniProt Q9UQL6). As to the kind of experiment: Inhibition of HDAC5 (unknown origin). An outline of the steps: as §1

Bounds are passed on as bounds.

T4 sequence (Q8N6T7 whole entry): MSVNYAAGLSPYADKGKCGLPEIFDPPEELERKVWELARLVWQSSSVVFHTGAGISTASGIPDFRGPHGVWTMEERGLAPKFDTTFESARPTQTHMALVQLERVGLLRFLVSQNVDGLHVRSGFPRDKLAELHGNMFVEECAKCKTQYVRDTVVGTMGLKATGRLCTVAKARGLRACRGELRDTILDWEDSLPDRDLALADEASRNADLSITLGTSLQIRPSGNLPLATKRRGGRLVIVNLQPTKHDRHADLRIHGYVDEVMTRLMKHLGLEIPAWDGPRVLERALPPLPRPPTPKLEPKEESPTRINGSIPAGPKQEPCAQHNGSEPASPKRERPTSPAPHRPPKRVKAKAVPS
Chain of Histone deacetylase 9 (Q9UKV0 whole entry): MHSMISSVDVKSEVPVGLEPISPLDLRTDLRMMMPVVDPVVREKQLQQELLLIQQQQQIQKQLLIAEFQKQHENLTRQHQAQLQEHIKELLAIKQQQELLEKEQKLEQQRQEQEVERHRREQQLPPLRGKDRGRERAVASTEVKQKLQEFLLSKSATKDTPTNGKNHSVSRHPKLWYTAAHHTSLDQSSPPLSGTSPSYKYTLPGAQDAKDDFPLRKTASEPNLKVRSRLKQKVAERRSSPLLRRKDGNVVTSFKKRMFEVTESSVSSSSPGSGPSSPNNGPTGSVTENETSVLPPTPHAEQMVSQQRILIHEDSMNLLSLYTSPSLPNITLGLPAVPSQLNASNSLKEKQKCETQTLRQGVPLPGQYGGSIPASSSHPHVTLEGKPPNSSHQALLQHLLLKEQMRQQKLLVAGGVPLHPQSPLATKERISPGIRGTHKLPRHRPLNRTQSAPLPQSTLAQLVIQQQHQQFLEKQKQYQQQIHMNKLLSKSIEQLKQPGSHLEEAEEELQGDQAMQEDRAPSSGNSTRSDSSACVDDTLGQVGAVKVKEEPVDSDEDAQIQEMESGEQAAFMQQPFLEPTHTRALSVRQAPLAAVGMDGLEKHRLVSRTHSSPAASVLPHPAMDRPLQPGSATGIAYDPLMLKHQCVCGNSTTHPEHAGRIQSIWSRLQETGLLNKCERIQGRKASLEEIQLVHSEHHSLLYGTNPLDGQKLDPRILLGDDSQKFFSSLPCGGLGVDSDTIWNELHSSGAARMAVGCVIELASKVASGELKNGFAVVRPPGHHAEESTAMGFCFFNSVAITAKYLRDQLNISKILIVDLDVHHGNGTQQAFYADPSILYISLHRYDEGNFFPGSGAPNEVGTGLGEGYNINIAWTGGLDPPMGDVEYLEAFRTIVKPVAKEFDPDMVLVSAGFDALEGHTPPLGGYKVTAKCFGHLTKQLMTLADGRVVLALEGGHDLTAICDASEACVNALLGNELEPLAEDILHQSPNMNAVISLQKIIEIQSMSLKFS
Chain of Histone deacetylase 5 (Q9UQL6 whole entry): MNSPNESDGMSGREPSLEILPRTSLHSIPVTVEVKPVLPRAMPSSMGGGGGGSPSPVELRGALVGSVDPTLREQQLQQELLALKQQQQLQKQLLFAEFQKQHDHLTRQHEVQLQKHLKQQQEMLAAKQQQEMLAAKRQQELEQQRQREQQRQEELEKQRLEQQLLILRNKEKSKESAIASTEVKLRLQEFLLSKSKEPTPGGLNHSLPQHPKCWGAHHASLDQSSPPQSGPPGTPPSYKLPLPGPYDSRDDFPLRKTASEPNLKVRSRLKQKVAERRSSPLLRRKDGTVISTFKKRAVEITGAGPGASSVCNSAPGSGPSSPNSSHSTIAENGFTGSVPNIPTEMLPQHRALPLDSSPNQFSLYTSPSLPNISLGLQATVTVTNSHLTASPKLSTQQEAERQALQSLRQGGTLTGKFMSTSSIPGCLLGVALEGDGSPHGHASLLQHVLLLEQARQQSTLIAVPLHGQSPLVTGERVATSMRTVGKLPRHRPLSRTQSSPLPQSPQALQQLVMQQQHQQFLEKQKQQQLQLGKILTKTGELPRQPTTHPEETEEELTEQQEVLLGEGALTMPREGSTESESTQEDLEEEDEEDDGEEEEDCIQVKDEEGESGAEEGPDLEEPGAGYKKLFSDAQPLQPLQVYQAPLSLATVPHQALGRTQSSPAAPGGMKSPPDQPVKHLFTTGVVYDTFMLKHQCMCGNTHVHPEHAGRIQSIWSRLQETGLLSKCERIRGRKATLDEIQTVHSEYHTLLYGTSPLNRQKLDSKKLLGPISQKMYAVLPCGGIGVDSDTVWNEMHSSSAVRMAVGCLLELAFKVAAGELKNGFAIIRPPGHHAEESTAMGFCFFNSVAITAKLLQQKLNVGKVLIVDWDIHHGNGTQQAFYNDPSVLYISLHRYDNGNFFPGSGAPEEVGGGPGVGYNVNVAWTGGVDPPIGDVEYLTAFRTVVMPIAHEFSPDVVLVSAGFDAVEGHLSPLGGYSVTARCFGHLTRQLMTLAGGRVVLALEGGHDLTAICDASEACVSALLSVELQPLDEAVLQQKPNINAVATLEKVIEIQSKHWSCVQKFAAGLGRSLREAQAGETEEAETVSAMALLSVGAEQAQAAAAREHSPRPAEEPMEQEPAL

As for `CN1CCN(c2ccc([N+](=O)[O-])c(N)c2)CC1`, the half-inhibitory concentration (IC50) (in [1]; at Histone deacetylase 8; in data set [2]; in [4]; against Histone deacetylase 9; against Histone deacetylase 5) was > 200 µM in each case. Further, in [3], the thermal shift (ΔTm) came to 1.88 °C. In [5], binding was put at a Kd of 9.76 µM. Also, the Activity result in [6] is reported as “Non-Toxic”.

For the origin of these results see ChEMBL document CHEMBL4622928, “Discovery of 5-(4-methylpiperazin-1-yl)-2-nitroaniline derivatives as a new class of SIRT6 inhibitors” (Bioorg Med Chem Lett, 2020).
